Results taken from ChEMBL document CHEMBL1141130, “A novel selective GABA(A) alpha1 receptor agonist displaying sedative and anxiolytic-like properties in rodents” (J Med Chem, 2005).
pKi: −log10 of the molar value.

How the values were obtained:
[1] = Binding affinity for rat alpha-5 beta2/3 gamma2 GABA-A/BzR receptor
In short: (§1)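 Recombinant rat αxβ2/3γ2 GABAA/benzodiazepine receptors expressed in HEK293 cells. Affinity measured by radioligand binding and reported as Ki. Values are means ± SEM from three independent experiments, each run in triplicate.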

Mus musculus [2] = assay: Percent of mice not entering into the dark compartment in 120 s in 24 hr retention test at 0 hr treatment at a dose of 10 mg/Kg when given peroral […] avoidance test; n=10
Mus musculus [3] = assay: Percent of mice not entering into the dark compartment in 120 s in 24 hr retention test at 0 hr treatment at a dose of 30 mg/Kg when given peroral […] avoidance test; n=10
[4] = Binding affinity for rat alpha-1 beta2/3 gamma2 GABA A / BzR receptor; in short: as §1
[5] = Binding affinity for rat alpha2 beta2/3 gamma2 GABA-A/BzR receptor; in short: as §1
[6] = Binding affinity for rat alpha-3 beta2/3 gamma2 GABA-A/BzR receptor; in short: as §1
Rattus norvegicus [7] = assay: Duration of loss of the righting reflex induced by ethanol at a dose of 30 mg/Kg when given per oral; n=8; type: functional, Mus musculus
Rattus norvegicus [8] = assay: Duration of loss of the righting reflex induced by ethanol at a dose of 3 mg/Kg when given per oral; n=14; type: functional, Mus musculus
Rattus norvegicus [9] = assay: Duration of loss of the righting reflex induced by ethanol at a dose of 1 mg/Kg when given per oral; n=12; type: functional, Mus musculus
Rattus norvegicus [10] = assay: Duration of loss of the righting reflex induced by ethanol at a dose of 0.3 mg/Kg when given per oral; n=8; type: functional, Mus musculus

SMILES | pKi [1] | % (Mus musculus [2]) | % (Mus musculus [3]) | pKi [4] | pKi [5] | pKi [6] | Time (Rattus norvegicus [7]) | Time (Rattus norvegicus [8]) | Time (Rattus norvegicus [9]) | Time (Rattus norvegicus [10])
Cc1ccc(-c2nc3ccc(C)cn3c2CC(=O)N(C)C)cc1 [ZOLPIDEM] | < 5.00 | 50% | 70% |  |  |  |  |  |  | 
Cc1ccc(-c2nn3ccc(C)nc3c2CC(=O)N(C)C)cc1 | < 5.00 | 40% | 50% | 7.51 | < 5.00 | < 5.00 | 104.9 min |  |  | 
CN1C(=O)CN=C(c2ccccc2)c2cc(Cl)ccc21 [DIAZEPAM] |  |  |  |  | 7.70 |  |  | 149.5 min | 129.3 min | 127.4 min
